Measured values collected from several papers.
Each line is one published result; the experiments were not run side by side.
Target: Proto-oncogene tyrosine-protein kinase Src (SRC, Homo sapiens, UniProt P12931)

With CN(C(=O)c1ccccc1)c1cc(N(C)c2ccc3c(c2)CCc2ccc(C(=O)NCCN4CCOCC4)cc2C3=O)ccc1F the remaining binding was 98% (cell-free assay; competition with immobilised ligand; 1 µM).
The remaining binding of C[C@H]1CCN(c2nccc(-c3cnn4ncccc34)n2)C1 is reported as 100% (binding; 1 µM).
For O=C(NCCCN1CCOCC1)c1ccc(Nc2nccc(-c3cc4ccccc4s3)n2)cc1, the remaining binding was 100% (binding; competition with immobilised ligand; 1 µM).
For CN(C)c1ncnc(-c2ccc3nc(Nc4cc(CN5CCN(C(=O)CC(F)(F)F)CC5)ccn4)[nH]c3c2)c1Cl, the remaining binding was 100% (cell-free assay; competition with immobilised ligand; 1 µM).
N[C@H]1CCN(c2nccc(-c3cnn4ncccc34)n2)C1 has a remaining binding of 88% (binding; 1 µM).
The remaining binding of C[C@@H](c1cccc(C#N)c1)n1cc(Cl)cc(C(N)=O)c1=N is reported as 99% (cell-free assay; competition with immobilised ligand; 1 µM).
With CC1CCCN1c1nccc(-c2cnn3ncccc23)n1 (stereo not shown) the remaining binding was 100% (binding; 1 µM).
With Nc1c(C(=O)NCc2ccc(C(=O)NCCCC3CCCCC3)cc2)cnn1-c1ccccc1 the remaining binding was 100% (cell-free assay; competition with immobilised ligand; 0.1 µM).
The remaining binding of CN(C)c1nccc(-c2cnc3ncccn23)n1 is reported as 89% (binding; 1 µM).
Nc1ncc2c(n1)-c1c([nH]c3ccc(C#CC4CC4)cc13)CCCC2 gave a remaining binding of 100% (binding; competition with immobilised ligand; 1 µM).
CNC(=O)[C@@H]1CC[C@@H](n2c(-c3ccc4cnccc4c3)nc3ccc(C(=O)NCc4cccc(C(N)=O)c4)cc32)C1 gave a remaining binding of 100% (binding; competition with immobilised ligand; 1 µM).
For CN(c1nccc(-c2cnn3ncccc23)n1)C1CC1, the remaining binding was 100% (binding; 1 µM).
O=C(NCCCN1CCOCC1)c1ccc(Nc2ncc(Cl)c(-c3ccc(Cl)s3)n2)cc1 has a remaining binding of 100% (binding; competition with immobilised ligand; 1 µM).
For c1cncc(-c2cccc(Nc3nccc(NC4CCCCC4)n3)c2)c1, the remaining binding was 2.2% (binding; competition with immobilised ligand; 10 µM).
With O=C(Nc1c[nH]nc1C(=O)NC1CCNCC1)c1cc(F)cc(F)c1 the remaining binding was 100% (binding; competition with immobilised ligand; 1 µM).
O=C(c1ccc(Nc2nccc(-c3cc4ccccc4s3)n2)cc1)N1CCC(N2CCCC2)CC1 has a remaining binding of 63% (binding; competition with immobilised ligand; 1 µM).
CCC(=N\O)/C(C)=C/c1ccc(F)cc1 has a remaining binding of 91% (cell-free assay; competition with immobilised ligand; 1 µM).
The remaining binding of F[C@@H]1CCN(c2nccc(-c3cnn4ncccc34)n2)C1 is reported as 100% (binding; 1 µM).
With C[C@@H](c1ccc(-n2cnc3c(N)ncnc32)cc1)N1CCc2nn(C)c(Cc3ccccc3)c2C1=O the remaining binding was 98% (binding; competition with immobilised ligand; 0.1 µM).
CCOC(=O)c1cc2cc(-c3cc(C(=O)NCc4ccc(C(=O)O)cc4)nn3C)ccc2[nH]1 has a remaining binding of 93% (cell-free assay; competition with immobilised ligand; 0.1 µM).
The remaining binding of CCN1CCN(Cc2ccc(C(=O)Nc3ccc(C)c(Oc4ccc5c(c4)CC(=O)N5)c3)cc2C(F)(F)F)CC1 is reported as 78% (binding; competition with immobilised ligand; 1 µM).
For Cc1cc(-n2nc(Cc3cc(F)cc(C(F)(F)F)c3)nc2C)ccc1C(N)=O, the remaining binding was 95% (cell-free assay; competition with immobilised ligand; 1 µM).
Cc1cnn2ncc(-c3ccnc(N(C)C)n3)c2c1 gave a remaining binding of 100% (binding; 1 µM).
The remaining binding of COc1cc(-c2cn(C3CCc4ccccc4N(CC(F)(F)F)C3=O)nn2)ccc1-n1ccc(C)n1 (stereo not shown) is reported as 100% (cell-free assay; competition with immobilised ligand; 1 µM).
For FC(F)(F)Oc1cccc(-c2cnc3ccc(-c4ccncc4)nn23)c1, the remaining binding was 56% (binding; competition with immobilised ligand; 5 µM).
